From ChEMBL document CHEMBL2062496, “Identification of a sirtuin 3 inhibitor that displays selectivity over sirtuin 1 and 2” (Eur J Med Chem, 2012) come the findings set out here.

Active and inactive are the calls of the source. No cut-off for these calls is given here.

Data set [1] is described as follows: Cytotoxicity against human SK-MEL-28 cells assessed as cell survival at 100 uM after 48 hrs. The data set is classed as cell-based. The conditions noted are these: read-out: Survival. In outline:
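SK-MEL-28 cells grown in DMEM with 10% foetal bovine serum, 2 mM L-glutamine, penicillin and streptomycin. Cells plated and grown 48 h with or without compound at 100 µM. On the test day, cells washed in Locke's solution (134 mM NaCl, 5 mM KCl, 4 mM NaHCO3, 10 mM HEPES pH 7.6, CaCl2, 1 mM MgCl2, 5 mM sucrose), then incubated 90 min at 37 °C. Survival expressed as percent of control.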

Data set [2] addresses T1, NAD-dependent protein deacetylase sirtuin-1 (Homo sapiens) (UniProt Q96EB6).
T1 sequence (whole entry): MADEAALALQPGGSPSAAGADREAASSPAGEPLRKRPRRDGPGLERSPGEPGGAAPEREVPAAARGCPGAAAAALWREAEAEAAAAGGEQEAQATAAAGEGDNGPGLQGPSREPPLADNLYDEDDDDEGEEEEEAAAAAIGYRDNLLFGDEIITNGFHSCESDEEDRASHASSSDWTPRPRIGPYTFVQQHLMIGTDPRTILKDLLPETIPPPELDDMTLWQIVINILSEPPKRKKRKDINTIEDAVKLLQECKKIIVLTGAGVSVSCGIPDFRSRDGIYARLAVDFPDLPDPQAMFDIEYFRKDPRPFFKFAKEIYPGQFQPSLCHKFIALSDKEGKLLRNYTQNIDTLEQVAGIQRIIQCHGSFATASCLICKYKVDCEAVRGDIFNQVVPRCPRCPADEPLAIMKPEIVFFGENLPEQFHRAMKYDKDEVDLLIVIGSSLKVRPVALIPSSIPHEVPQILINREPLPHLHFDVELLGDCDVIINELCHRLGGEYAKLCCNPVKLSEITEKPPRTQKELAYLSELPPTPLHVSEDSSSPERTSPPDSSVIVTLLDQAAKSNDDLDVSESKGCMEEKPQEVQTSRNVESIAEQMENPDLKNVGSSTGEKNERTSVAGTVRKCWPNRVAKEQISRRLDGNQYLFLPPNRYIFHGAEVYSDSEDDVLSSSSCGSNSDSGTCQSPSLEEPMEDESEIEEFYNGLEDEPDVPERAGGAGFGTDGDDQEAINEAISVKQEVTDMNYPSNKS
As to the kind of experiment: Inhibition of human SIRT1 assessed as enzyme activity using Fluor-de-Lys as substrate at 1 mM by fluorometry. Also on record: scale not given: the % may be the effect or the level left. In outline: (§1)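 Commercial Fluor-de-Lys kit, substrate human p53 379–382 peptide (Arg-His-Lys-Lys(Ac)). Human Sirt1 or Sirt2 was incubated with substrate, NAD+ and compound at 1 mM, also tested at 100 µM. Fluorescence scales with Lys382 deacetylation. Activity is expressed relative to control, mean ± S.E.M. of 3–4 replicates.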

Data set [3] deals with T2, NAD-dependent protein deacetylase sirtuin-2 (Homo sapiens) (UniProt Q8IXJ6).
T2 sequence (whole entry): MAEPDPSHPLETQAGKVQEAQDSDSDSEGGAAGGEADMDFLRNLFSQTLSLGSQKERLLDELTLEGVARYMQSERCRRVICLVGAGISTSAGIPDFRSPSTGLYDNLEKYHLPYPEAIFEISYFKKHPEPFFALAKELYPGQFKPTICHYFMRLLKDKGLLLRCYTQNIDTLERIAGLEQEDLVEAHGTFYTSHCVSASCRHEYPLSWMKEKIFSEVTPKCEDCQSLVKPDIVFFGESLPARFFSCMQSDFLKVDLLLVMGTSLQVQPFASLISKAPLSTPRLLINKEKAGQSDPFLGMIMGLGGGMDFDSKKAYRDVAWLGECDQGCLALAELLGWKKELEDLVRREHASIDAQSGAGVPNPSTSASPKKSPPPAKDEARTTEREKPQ
As to the kind of experiment: Inhibition of human SIRT2 assessed as enzyme activity using Fluor-de-Lys as substrate at 1 mM by fluorometry. Also on record: scale not given: the % may be the effect or the level left. In outline: as §1

Data set [4] concerns the target T1, NAD-dependent protein deacetylase sirtuin-1 (Homo sapiens). Description: Inhibition of human SIRT1 assessed as enzyme activity using Fluor-de-Lys as substrate at 100 uM by fluorometry. The gist of the method:
as §1

Data set [5] addresses T2, NAD-dependent protein deacetylase sirtuin-2 (Homo sapiens). Description: Inhibition of human SIRT2 assessed as enzyme activity using Fluor-de-Lys as substrate at 100 uM by fluorometry. The gist of the method: as §1
The test system of data set [6] is SK-MEL-28. As to the kind of experiment: Effect on ATP level in human SK-MEL-28 cells maintained in medium containing GF and glucose at 100 uM after 24 hrs by luciferase-based assay. Type of data set: functional, cell-based. In outline:
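SK-MEL-28 cells in DMEM with 10% FBS, grown 24 h in 96-well plates in regular medium (growth factors, glucose), with or without compound at 100 µM. Antimycin served as positive control. Cellular ATP was released with a somatic cell releasing reagent and read by luciferase/luciferin bioluminescence. Mean ± S.E.M. of 10–14 replicates from 3 separate experiments.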

The test system of data set [7] is SK-MEL-28. As to the kind of experiment: Reduction in ATP level in human SK-MEL-28 cells at 100 uM maintained in Locke's solution after 24 hrs by luciferase-based assay in absence of GF and glucose. The data set is classed as functional, cell-based. In outline:
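SK-MEL-28 cells were grown 24 h in Locke's saline lacking glucose and serum, with or without 100 µM compound; antimycin was the positive control. Cellular ATP was released with a somatic-cell releasing reagent, then luciferase/luciferin assay mix was added and bioluminescence read. Mean ± S.E.M. of 10–14 replicates from 3 separate experiments.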

`c1cncc(-c2c[nH]nn2)c1`: the viability at 48 h, 100 µM in data set [1] was found to be 69%.
In the case of `Cc1ccc(C(=O)Nc2ccc(S(=O)(=O)O)c3cc(S(=O)(=O)O)cc(S(=O)(=O)O)c23)cc1NC(=O)c1cccc(NC(=O)Nc2cccc(C(=O)Nc3cc(C(=O)Nc4ccc(S(=O)(=O)O)c5cc(S(=O)(=O)O)cc(S(=O)(=O)O)c45)ccc3C)c2)c1`, the Activity came out at 18% in data set [2] and 20% in data set [3].
On to `NS(=O)(=O)c1cccnc1`, for which the Activity amounted to 108% in data set [2] and 115% in data set [3]. Also, the inhibition result in data set [4] and in data set [5] was “inactive” throughout.
Turning to `Cc1ncccc1C(N)=O`, the results for the Activity in data set [2] and in data set [3] were 101% and 107%, respectively. Besides, the inhibition result in data set [4] and in data set [5] was “inactive” each time.
Regarding `c1cncc(-n2ccnn2)c1`, the Activity was determined as 97% in data set [2] and 100% in data set [3]. In addition, the inhibition result in data set [4] and in data set [5] was “inactive” throughout.
With `O=C1NCc2ccncc21`, the Activity came to 117% in data set [2] and 145% in data set [3]. In addition, the inhibition result in data set [4] and in data set [5] was “inactive” each time.
On to `O=C1NCCc2ccncc21`, for which the figures for the Activity in data set [2] and in data set [3] were 125% and 136%, respectively. For the same molecule, the inhibition entry in data set [4] and in data set [5] was “inactive” throughout.
As to `NC(=O)c1cccnc1`, the Activity in data set [3] was 71%. In addition, in data set [6], the result was inactive. The outcome in data set [7] was Active.
Turning to `O=C1NCCc2ncccc21`, the results for the Activity in data set [2] and in data set [3] were 86% and 115%, respectively. In addition, the inhibition result in data set [4] and in data set [5] was “inactive” in each case.
For `NC(=O)/C=C/c1cccnc1`, the figures for the Activity in data set [2] and in data set [3] were 99% and 109%, respectively. Besides, the inhibition result in data set [4] and in data set [5] was “inactive” in each case.
In the case of `Cc1ccncc1C(N)=O`, the Activity was found to be 105% in data set [2] and 110% in data set [3]. Also, the inhibition entry in data set [4] and in data set [5] was “inactive” each time.
For the molecule `O=C1NCc2ncccc21`, the Activity in data set [2] was 88%; in data set [3] it was 111%. The inhibition result in data set [4] and in data set [5] was “inactive” each time.
